15 compounds from ChEMBL document CHEMBL1134840, “Synthesis and antiviral activity of novel acyclic nucleoside analogues of 5-(1-azido-2-haloethyl)uracils” (J Med Chem, 2001) can be followed below.

In one data set the test system is Hepatitis B virus. Nature of the data set: (§1) In vitro antiviral activity against duck hepatitis B virus (DHBV). In kind it is functional, organism-based. The gist of the method: (§2)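 Virus replication inhibition measured in primary hepatocyte cultures prepared from congenitally DHBV-infected ducks.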
The next data set relates to Human betaherpesvirus 5. Nature of the data set: Antiviral activity against human cytomegalovirus. Format: functional, organism-based. The procedure, abridged: (§3)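 CPE inhibition and plaque reduction assays in human foreskin fibroblast (HFF) or Vero cells, run under the NIH Antiviral Research Branch program. Virus strains: HCMV AD-169, HSV-2 MS, VZV Ellen. Acyclovir or ganciclovir served as reference drug.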

The nature of data set [1]: Inhibitory activity against human foreskin fibroblast cell proliferation. In kind it is functional, cell-based. The gist of the method: (§4)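 Proliferating HFF cells; growth inhibition expressed as IC50. Compounds tested up to top concentrations of 130–310 μM.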
The next data set has as its system Anas sp. The data set is described as §1. Format: functional, organism-based. The gist of the method:
as §2

The nature of data set [2]: In vitro cytotoxicity against stationary phase human foreskin fibroblast cells. Format: cell-based. The procedure, abridged: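 Stationary-phase HFF cells; cytotoxicity read by neutral red uptake and expressed as CC50. Compounds tested up to top concentrations of 240–340 μM.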
Data set [3] is described as follows: In vitro cytotoxicity against stationary phase vero cells. In kind it is cell-based. The conditions noted are these: chlorocebus sabaeus. The gist of the method:
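Stationary-phase Vero cells; cytotoxicity read by MTT assay and expressed as CC50. Compounds tested up to top concentrations of 260–620 μM.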

For another data set, the system named is Human alphaherpesvirus 3. The experiment in a line: In vitro antiviral activity against Varicella zoster virus. Format: functional, organism-based. The gist of the method: as §3
Another data set relates to Human alphaherpesvirus 1. The experiment in a line: In vitro antiviral activity against Herpes simplex virus type 1. In kind it is functional, organism-based. The procedure, abridged: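 HSV-1 strains tested: KOS and E-377 (both TK+), and the TK-deficient mutant KOSSB in Vero cells. E-377 was assayed by CPE inhibition and plaque reduction under the NIH program. Acyclovir or ganciclovir served as reference.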

Data set [4] in a line: Cytotoxicity against human foreskin fibroblast cell proliferation. In kind it is cell-based. The note with it: human foreskin fibroblast cells (proliferating). The procedure, abridged: as §4
Another data set relates to Human alphaherpesvirus 2. Nature of the data set: In vitro antiviral activity against Herpes simplex virus type 2. In kind it is functional, organism-based. The procedure, abridged: as §3

pEC50, pIC50: −log10 of the molar value.

One may read the pEC50 as −log10 of the EC50, conventionally taken in molar units. Read a low pEC50 as a large EC50. As usually defined, the pIC50 is the negative decadic logarithm of the IC50, by convention in mol/L. A low value points to a large IC50. In the case of `Nc1nc2c(ncn2COC(CO)CO)c(=O)[nH]1` [GANCICLOVIR], the negative logarithm of the EC50 (pEC50) in the data set with Hepatitis B virus was 5.40; with Human betaherpesvirus 5, 6.64. The negative logarithm of the IC50 (pIC50) in [1] is 3.81.
In the data set with Anas sp., `[N-]=[N+]=NC(CBr)c1cn([C@H]2C[C@H](O)[C@@H](CO)O2)c(=O)[nH]c1=O` (some centres not stated) gave a pEC50 of 5.59.
One may read the CC50 as the concentration giving 50% cytotoxicity. Read a low CC50 as harm at low concentration. With `[N-]=[N+]=NC(CCl)c1cn(COCCO)c(=O)[nH]c1=O` (configuration not stated), the results for the CC50 in [2] and in data set [3] were more than 240 µM and more than 260 µM, respectively. For the same compound, the pIC50 in [1] was less than 3.89.
With `[N-]=[N+]=NC(CBr)c1cn(CCC(CO)CO)c(=O)[nH]c1=O` (configuration not stated), in the data set on Human betaherpesvirus 5, the negative-log EC50 (pEC50) was 5.57. In addition, the CC50 in data set [2] was more than 240 µM; in data set [3], more than 260 µM. The negative-log IC50 (pIC50) in data set [1] was less than 3.57.
In turn, `Nc1nc2c(ncn2COCCO)c(=O)[nH]1` [ACYCLOVIR] had a pEC50 in the data set on Human alphaherpesvirus 3 of 5.59.
`[N-]=[N+]=NC(CI)c1cn(COCCO)c(=O)[nH]c1=O` (configuration not stated): the CC50 is more than 240 µM in data set [2] and more than 260 µM in data set [3]. Also, the negative logarithm of the IC50 (pIC50) in data set [1] is less than 3.89.
With `[N-]=[N+]=NC(CCl)c1cn([C@@H]2O[C@H](CO)[C@@H](O)[C@@H]2O)c(=O)[nH]c1=O` (some centres not stated), the pEC50 with Human betaherpesvirus 5 is 5.84; with Human alphaherpesvirus 1 it was 6.34; in the data set on Human alphaherpesvirus 3 it was 7.10.
Turning to `[N-]=[N+]=NC(CBr)c1cn(COCCO)c(=O)[nH]c1=O` (configuration not stated), the CC50 in [2] was more than 240 µM; in [3], more than 260 µM. The negative-log IC50 (pIC50) in data set [1] was less than 3.89.
In the case of `[N-]=[N+]=NC(CI)c1cn(COC(CO)CO)c(=O)[nH]c1=O` (configuration not stated), the CC50 in data set [2] was more than 240 µM; in [3], more than 260 µM. The compound also gave a pIC50 in data set [1] of less than 3.89. In addition, the negative-log EC50 (pEC50) in the data set with Human alphaherpesvirus 3 was 5.62.
For `Nc1nc(O)c2ncn(CCC(CO)CO)c2n1` [PENCICLOVIR], in the data set on Hepatitis B virus, the pEC50 is 6.15.
On to `[N-]=[N+]=NC(CBr)c1cn(COC(CO)CO)c(=O)[nH]c1=O` (configuration not stated), for which the CC50 is more than 240 µM in data set [2] and more than 260 µM in data set [3]. The pIC50 in data set [1] is less than 3.89.
Turning to `[N-]=[N+]=NC(CCl)c1cn(COC(CO)CO)c(=O)[nH]c1=O` (configuration not stated), the CC50 in data set [2] was more than 240 µM; in data set [3], more than 260 µM. The negative logarithm of the IC50 (pIC50) in [1] is less than 3.89.
Turning to `[N-]=[N+]=NC(CCl)c1cn(CCC(CO)CO)c(=O)[nH]c1=O` (configuration not stated), the CC50 in data set [2] is more than 240 µM; in data set [3], more than 260 µM. The negative logarithm of the IC50 (pIC50) in [1] is less than 3.51.
`[N-]=[N+]=NC(CI)c1cn(CCC(CO)CO)c(=O)[nH]c1=O` (configuration not stated) gave a negative-log EC50 (pEC50) in the data set with Human betaherpesvirus 5 of 4.84. Besides, the pIC50 in data set [1] was less than 3.51; in data set [4], less than 3.59.
For the compound `[N-]=[N+]=NC(CCl)c1cn([C@H]2C[C@H](O)[C@@H](CO)O2)c(=O)[nH]c1=O` (some centres not stated), the negative logarithm of the EC50 (pEC50) was 4.82 in the data set with Anas sp., 7.22 with Human alphaherpesvirus 1, 5.54 in the data set with Human alphaherpesvirus 2 and 5.35 in the data set on Human alphaherpesvirus 3.
